From ChEMBL document CHEMBL4152210, “Design, synthesis, anti-lung cancer activity, and chemosensitization of tumor-selective MCACs based on ROS-mediated JNK pathway activation and NF-κB pathway inhibition” (Eur J Med Chem, 2018)
Activity calls are given as the source filed them. No cut-off for these calls is given here.

Key:
A549 [1] = test: Cytotoxicity against human A549 cells assessed as reduction in cell viability after 72 hrs by MTT assay; type: functional, cell-based; details: A549, 72 h
In short: (§1)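 Cells in RPMI 1640 with 10% heat-inactivated FBS and penicillin/streptomycin at 37 °C, 5% CO2. Seeded at 4000 per well, adhered overnight, then exposed to graded compound concentrations in triplicate wells for 72 h. MTT (5 mg/mL stock) added for 4 h, dissolved in DMSO, A490 read. IC50 is the concentration reducing viability by 50% versus untreated control.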

NCI-H1975 = test: Cytotoxicity against human NCI-H1975 cells assessed as reduction in cell viability after 72 hrs by MTT assay; type: functional, cell-based; details: NCI-H1975, 72 h; in short: as §1
[2] = Selectivity index, ratio of IC50 for human HL7702 cells to IC50 for human A549 cells; type: toxicity
In short: (§2)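 Selectivity index taken as the logarithm of the ratio of the HL7702 IC50 to the cancer-line IC50. […] Not calculated when an IC50 was lacking.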

[3] = Selectivity index, ratio of IC50 for human HL7702 cells to IC50 for human NCI-H1650 cells; type: toxicity; in short: as §2
[4] = Selectivity index, ratio of IC50 for human HL7702 cells to IC50 for human NCI-H1975 cells; type: toxicity; in short: as §2
A549 [5] = test: Cell cycle arrest in human A549 cells assessed as increase in accumulation at G2/M phase after 10 hrs by propidium iodide staining based flow cytometric analysis; type: functional
In short: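 A549 (6 × 10^5 per 60 mm dish, overnight) treated at 1, 5 or 10 µM for 10 h, with BMS345541 (20 µM) as positive control. Trypsinized, fixed in ice-cold 70% ethanol at −20 °C for 30 min, treated with RNase A, stained with 50 µg/mL PI, analysed by flow cytometry.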

A549 [6] = test: Induction of apoptosis in human A549 cells after 24 hrs by Annexin V-FITC/propidium iodide staining based flow cytometric analysis; type: functional, cell-based
In short: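 A549 treated 24 h at 1, 5 or 10 µM, with BMS345541 20 µM as control. Inhibitor arms pretreated 1 h with NAC (5 mM) or SP600125 (10 µM) before 10 µM. Cells harvested with EDTA-free trypsin, stained with FITC Annexin V and PI for 15 min at room temperature in the dark, analysed by flow cytometry.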

A549 [7] = test: Induction of ROS generation in human A549 cells at 10 uM preincubated with NAC for 1 hr followed by compound addition and measured after 9 hrs by DCFDA staining based flow cytometric analysis; type: functional, cell-based
In short: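 A549 (6 × 10^5 per 60 mm dish) exposed to 10 µM over a time course up to 12 h, or at 1, 5 or 10 µM for 9 h. Optional NAC (5 mM) pretreatment for 1 h before 10 µM for 9 h. Cells loaded with DCF-DA (10 µM) for 30 min at 37 °C in the dark, washed, and read by flow cytometry.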

[8] = molecular target: Mitogen-activated protein kinase 8/9 (Homo sapiens) (UniProt P45983+P45984); test: Induction of JNK 1/2 phosphorylatyion in human A549 cells at 10 uM pretreated with 5 mM NAC for 1 hr followed by compound addition and measured after 6 hrs by Western blot analysis; type: cell-based
Mitogen-activated protein kinase 8/9 (Homo sapiens), sequence (P45983 whole entry, looked up): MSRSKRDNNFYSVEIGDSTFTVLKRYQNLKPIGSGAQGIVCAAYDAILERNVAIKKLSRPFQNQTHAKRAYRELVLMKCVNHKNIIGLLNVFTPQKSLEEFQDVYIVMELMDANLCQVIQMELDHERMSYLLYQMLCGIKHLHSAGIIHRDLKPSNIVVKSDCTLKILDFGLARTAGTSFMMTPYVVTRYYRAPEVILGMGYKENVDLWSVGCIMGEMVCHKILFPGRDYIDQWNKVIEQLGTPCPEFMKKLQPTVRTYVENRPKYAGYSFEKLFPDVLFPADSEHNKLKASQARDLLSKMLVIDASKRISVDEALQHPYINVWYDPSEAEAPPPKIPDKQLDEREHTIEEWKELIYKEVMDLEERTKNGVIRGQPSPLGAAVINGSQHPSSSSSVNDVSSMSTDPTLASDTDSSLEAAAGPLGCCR
Mitogen-activated protein kinase 8/9 (Homo sapiens), sequence (P45984 whole entry, looked up): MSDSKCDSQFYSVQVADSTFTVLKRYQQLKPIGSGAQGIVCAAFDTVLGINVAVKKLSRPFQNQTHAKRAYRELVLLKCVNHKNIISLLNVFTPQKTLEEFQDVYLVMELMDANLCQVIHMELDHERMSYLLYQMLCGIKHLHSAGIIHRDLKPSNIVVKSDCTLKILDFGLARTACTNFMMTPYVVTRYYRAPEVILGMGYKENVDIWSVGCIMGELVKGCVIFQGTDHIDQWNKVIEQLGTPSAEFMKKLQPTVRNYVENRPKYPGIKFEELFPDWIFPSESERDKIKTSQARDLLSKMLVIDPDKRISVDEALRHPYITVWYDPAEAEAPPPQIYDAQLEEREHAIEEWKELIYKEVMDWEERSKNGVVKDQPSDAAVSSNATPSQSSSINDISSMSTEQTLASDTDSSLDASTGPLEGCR
In short: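 A549 exposed at 10 µM for varying times, or at various concentrations for 6 h. Inhibition arms pretreated 1 h with SP600125 (10 µM) or NAC (5 mM) before 10 µM for 6 h. Lysates run on 10% SDS-PAGE and transferred to PVDF. p-JNK probed, GAPDH as loading control.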

[9] = molecular target: T1, Inhibitor of nuclear factor kappa-B kinase subunit beta (Homo sapiens) (UniProt O14920); test: Inhibition of cisplatin-induced IKK-beta phosphorylation in human A549 cells at 1 to 10 uM preincubated for 1 hr followed by cisplatin addition and measured after 24 hrs by Western blot analysis; type: cell-based
T1 sequence (whole entry): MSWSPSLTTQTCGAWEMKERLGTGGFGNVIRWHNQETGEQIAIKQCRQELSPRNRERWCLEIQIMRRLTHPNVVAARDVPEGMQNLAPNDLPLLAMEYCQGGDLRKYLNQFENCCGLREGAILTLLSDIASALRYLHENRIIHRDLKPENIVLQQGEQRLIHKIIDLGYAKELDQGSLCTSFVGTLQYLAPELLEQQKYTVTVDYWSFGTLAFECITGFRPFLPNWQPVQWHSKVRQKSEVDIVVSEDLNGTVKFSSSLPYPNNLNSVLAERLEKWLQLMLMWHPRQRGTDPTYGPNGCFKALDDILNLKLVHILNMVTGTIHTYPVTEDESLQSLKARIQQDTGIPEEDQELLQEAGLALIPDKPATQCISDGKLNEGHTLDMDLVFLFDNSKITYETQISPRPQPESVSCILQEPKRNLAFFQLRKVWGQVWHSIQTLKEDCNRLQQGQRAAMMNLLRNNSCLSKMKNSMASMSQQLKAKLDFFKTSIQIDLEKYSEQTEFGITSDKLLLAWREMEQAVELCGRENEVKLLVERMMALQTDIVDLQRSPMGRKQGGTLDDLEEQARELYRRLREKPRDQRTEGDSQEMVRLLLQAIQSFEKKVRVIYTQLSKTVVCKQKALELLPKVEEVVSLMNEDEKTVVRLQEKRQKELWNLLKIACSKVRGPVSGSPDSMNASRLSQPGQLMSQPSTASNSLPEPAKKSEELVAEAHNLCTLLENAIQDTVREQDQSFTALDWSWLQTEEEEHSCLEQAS
In short: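 A549 pretreated 1 h at 1, 5 or 10 µM, or with BMS345541 (20 µM), then exposed to cisplatin (20/3 µM) for 24 h. p-IKKβ assessed by western blot.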

A549 [10] = test: Chemosensitization activity in human A549 cells assessed as inhibition of clonogenic growth at 0.25 uM in presence of 0.25 uM cisplatin incubated for 2 days followed by replacement of growth media and measured after 8 days by crystal violet staining-based assay relative to control; type: functional
In short: (§3)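 A549 seeded at 1000 cells per well in 6-well plates, exposed to drug alone or combined with cisplatin or 5-Fu over a concentration series. Drug-containing medium replaced after 2 days. After a further 8 days, fixed with 1% methanol/1% formaldehyde and stained with 0.5% crystal violet. Percent inhibition at each concentration calculated relative to control.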

A549 [11] = test: Chemosensitization activity in human A549 cells assessed as inhibition of clonogenic growth at 0.5 uM in presence of 0.25 uM cisplatin incubated for 2 days followed by replacement of growth media and measured after 8 days by crystal violet staining-based assay relative to control; type: functional; in short: as §3
A549 [12] = test: Chemosensitization activity in human A549 cells assessed as inhibition of clonogenic growth at 0.25 uM in presence of 3 uM cisplatin incubated for 2 days followed by replacement of growth media and measured after 8 days by crystal violet staining-based assay relative to control; type: functional; in short: as §3
A549 [13] = test: Anticlonogenic activity against human A549 cells assessed as inhibition of clonogenic growth at 0.25 uM incubated for 2 days followed by replacement of growth media and measured after 8 days by crystal violet staining-based assay relative to control; type: functional; in short: as §3
A549 [14] = test: Anticlonogenic activity against human A549 cells assessed as inhibition of clonogenic growth at 1 uM incubated for 2 days followed by replacement of growth media and measured after 8 days by crystal violet staining-based assay relative to control; type: functional; in short: as §3

For `COc1cc(/C=C2\CN(C)C/C(=C\c3cc(OC)c(OC)c(OC)c3)C2=O)cc(OC)c1OC`, the IC50 (A549 [1]) was 1700 nM, the IC50 (NCI-H1975) was 1000 nM and the “log(RatioIC50)” value [2] was 1.19. The “log(RatioIC50)” value [3] was 1.25, the “log(RatioIC50)” value [4] was 1.42 and the Activity (A549 [5]) was “Dose-dependent effect”. For the same molecule, the Activity (A549 [6]) was “Dose-dependent effect”, the Activity (A549 [7]) was “inactive” and the Activity [8] was “inactive”. The inhibition [9] was “Active”, the inhibition at 0.25 µM (A549 [10]) was 51% and the “inhibition (INH)” value (A549 [11]) was 59%. For the same molecule, the “inhibition (INH)” value (A549 [12]) was 57%, the inhibition at 0.25 µM (A549 [13]) was 2 to 11% and the inhibition at 1 µM (A549 [14]) was 44%.
